{
  "source": "paper PMC10925177",
  "about": "(bioRxiv, 2024)",
  "key": {"[1]": {"assay": "Mouse PK study, single IP administration", "format": "in vivo", "conditions": "C57BL/6 mice"}, "[2]": {"system": "PNT2 cells", "assay": "Cell viability assay", "format": "cell-based, human", "conditions": "5 days, WST-8 (CCK-8)", "in_short": "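PNT2 cells were grown at 37 °C in 5% CO2 and treated with serial dilutions of the test compound. The general protocol gives a treatment span of 5–8 days. Viability was measured by CCK-8 (WST-8) absorbance at 450 nm, with 690 nm as reference. IC50 was calculated by curve fitting.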"}, "[3]": {"system": "GLP mRNA", "assay": "RT-qPCR of GLP mRNA in H1299 cells", "format": "cell-based", "conditions": "3 μM, 24 h, normalized to DMSO", "in_short": "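H1299 cells were treated with DMSO or test compound at 3 μM for 24 h. Total RNA was extracted and reverse-transcribed to cDNA. qPCR used gene-specific primers for G9a and GLP, and a GAPDH primer set was included.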"}, "[4]": {"molecular_target": "T1, GLP (Homo sapiens, UniProt Q9H9B1)", "T1 sequence (Q9H9B1 1-1298)": "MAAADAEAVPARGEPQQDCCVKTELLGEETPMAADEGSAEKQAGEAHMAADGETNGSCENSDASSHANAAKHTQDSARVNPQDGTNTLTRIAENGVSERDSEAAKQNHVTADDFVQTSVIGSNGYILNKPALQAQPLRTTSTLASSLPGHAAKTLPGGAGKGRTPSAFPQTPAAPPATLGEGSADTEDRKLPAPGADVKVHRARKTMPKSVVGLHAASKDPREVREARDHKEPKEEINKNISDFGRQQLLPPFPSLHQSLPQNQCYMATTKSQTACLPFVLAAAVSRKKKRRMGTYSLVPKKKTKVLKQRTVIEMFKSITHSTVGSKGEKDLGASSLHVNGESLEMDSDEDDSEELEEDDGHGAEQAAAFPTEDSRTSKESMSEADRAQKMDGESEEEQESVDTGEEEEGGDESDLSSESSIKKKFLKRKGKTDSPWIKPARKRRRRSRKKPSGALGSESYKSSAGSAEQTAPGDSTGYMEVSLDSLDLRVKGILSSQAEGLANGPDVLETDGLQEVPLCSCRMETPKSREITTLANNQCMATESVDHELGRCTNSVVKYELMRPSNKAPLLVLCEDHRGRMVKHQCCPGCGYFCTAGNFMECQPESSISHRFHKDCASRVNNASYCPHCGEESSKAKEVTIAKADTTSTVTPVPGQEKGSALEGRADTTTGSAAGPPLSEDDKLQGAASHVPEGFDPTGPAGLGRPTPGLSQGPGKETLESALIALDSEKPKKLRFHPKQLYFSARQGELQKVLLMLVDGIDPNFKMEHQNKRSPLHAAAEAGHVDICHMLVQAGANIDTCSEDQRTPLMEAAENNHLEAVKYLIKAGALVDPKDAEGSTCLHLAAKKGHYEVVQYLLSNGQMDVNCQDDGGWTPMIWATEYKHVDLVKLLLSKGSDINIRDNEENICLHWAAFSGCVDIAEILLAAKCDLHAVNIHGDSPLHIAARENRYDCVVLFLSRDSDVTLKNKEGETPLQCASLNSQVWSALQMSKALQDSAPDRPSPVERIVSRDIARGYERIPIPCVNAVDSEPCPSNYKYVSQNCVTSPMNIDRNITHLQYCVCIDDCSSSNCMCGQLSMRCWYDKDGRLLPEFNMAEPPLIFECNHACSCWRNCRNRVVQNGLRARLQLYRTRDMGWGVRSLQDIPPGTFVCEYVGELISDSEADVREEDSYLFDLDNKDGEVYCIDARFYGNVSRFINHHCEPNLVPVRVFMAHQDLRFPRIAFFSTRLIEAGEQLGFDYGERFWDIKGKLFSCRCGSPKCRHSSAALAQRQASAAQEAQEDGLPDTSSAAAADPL", "assay": "Western blot of GLP protein levels in cancer cells", "format": "cell-based", "in_short": "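Cells (22Rv1, K562, H1299) were treated for 24 h at the indicated concentrations; 22Rv1 time courses were run at 3 μM. Cells were lysed in RIPA with protease inhibitors, and 10–30 μg of protein was resolved by SDS-PAGE and transferred to PVDF. Blots were probed overnight at 4 °C, with vinculin/β-actin as loading controls. Band intensity was normalised to DMSO, with n = 2 independent experiments (mean ± SD).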"}, "[5]": {"molecular_target": "T2, PRMT7 (Homo sapiens, UniProt Q9NVM4)", "T2 sequence (Q9NVM4 1-692)": "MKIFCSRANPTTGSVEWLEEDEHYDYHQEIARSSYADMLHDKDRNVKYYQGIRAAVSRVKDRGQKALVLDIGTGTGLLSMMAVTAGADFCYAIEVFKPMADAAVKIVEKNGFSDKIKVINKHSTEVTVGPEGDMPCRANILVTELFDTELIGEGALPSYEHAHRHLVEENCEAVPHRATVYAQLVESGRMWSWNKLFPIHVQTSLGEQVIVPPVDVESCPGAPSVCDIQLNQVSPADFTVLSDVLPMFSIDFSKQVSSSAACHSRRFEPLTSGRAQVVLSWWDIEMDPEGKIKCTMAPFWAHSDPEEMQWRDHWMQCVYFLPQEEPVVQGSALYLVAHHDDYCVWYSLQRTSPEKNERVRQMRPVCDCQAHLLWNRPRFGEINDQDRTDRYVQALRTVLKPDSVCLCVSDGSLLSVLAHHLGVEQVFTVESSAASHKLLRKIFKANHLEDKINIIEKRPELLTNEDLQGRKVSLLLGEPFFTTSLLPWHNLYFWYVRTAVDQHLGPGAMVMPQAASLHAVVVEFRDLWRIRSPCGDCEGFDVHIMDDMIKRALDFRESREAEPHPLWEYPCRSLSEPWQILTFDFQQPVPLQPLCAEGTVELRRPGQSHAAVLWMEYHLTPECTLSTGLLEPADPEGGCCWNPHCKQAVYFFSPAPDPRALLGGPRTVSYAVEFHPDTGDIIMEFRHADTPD", "assay": "Western blot of PRMT7 protein level in 22Rv1 cells", "format": "cell-based", "conditions": "indicated concentration, 24 h, WB", "in_short": "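22Rv1 cells were treated with the test compound at the indicated concentrations for 24 h. Cells were lysed in RIPA containing protease inhibitor cocktail, and protein was resolved by SDS-PAGE and transferred to PVDF. Primary antibody was applied overnight at 4 °C, with β-actin as loading control. Blots are representative of two independent experiments.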"}, "[6]": {"molecular_target": "T2, PRMT7", "assay": "Radioactive methyltransferase assay, PRMT7", "format": "biochemical", "conditions": "10 μM compound", "in_short": "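The selectivity screen covered 21 protein methyltransferases in radioisotope-based MT HotSpot methyltransferase assays run by a contract laboratory. Test compound was at 10 μM. Each assay was run in duplicate and reported as mean ± SD of the two replicates.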"}},
  "data": [
    {"compound": "COc1cc2c(NC3CCN(CCCC(=O)NCCCCCCCCCCCC(=O)N[C@H](C(=O)N4C[C@H](O)C[C@H]4C(=O)NCc4ccc(-c5scnc5C)cc4)C(C)(C)C)CC3)nc(N3CCC(F)(F)CC3)nc2cc1OCCCN1CCCC1", "note": "[Compound 10, (2S,4R)-1-((S)-2-(12-(4-(4-((2-(4,4-difluoropiperidin-1-yl)-6-methoxy-7-(3-(pyrrolidin-1-yl)propoxy)quinazolin-4-yl)amino)piperidin-1-yl)butanamido)dodecanamido)-3,3-dimethylbutanoyl)-4-hydroxy-N-(4-(4-methylthiazol-5-yl)benzyl)pyrrolidine-2-carboxamide]", "values": [
      {"measurement": "Cmax", "setting": "[1]; IP, 50 mg/kg, plasma, HCl salt form", "value": "27 ± 0.6", "unit": "µM"},
      {"measurement": "plasma exposure levels maintained up to 8 h", "setting": "[1]; IP, 50 mg/kg, up to 8 h", "value": "> 5", "unit": "µM"},
      {"measurement": "clinical signs in the PK study", "setting": "[1]; single IP 50 mg/kg", "value": "no clinical signs were observed"},
      {"measurement": "tolerability in the PK study", "setting": "[1]; single IP 50 mg/kg", "value": "well tolerated"},
      {"measurement": "cell viability of normal prostate cells", "setting": "[2]", "value": "does not affect the cell viability"},
      {"measurement": "mRNA levels of GLP", "setting": "[3]", "value": "did not significantly alter"},
      {"measurement": "GLP degradation, in words", "setting": "[4]; 22Rv1 cells, 1 μM, 24 h, WB (Figure 3A)", "value": "potently induced degradation"},
      {"measurement": "duration of GLP degradation effect", "setting": "[4]; 22Rv1 cells, 3 μM", "value": "up to 48 h"},
      {"measurement": "time at which GLP degradation was first observed", "setting": "[4]; 22Rv1 cells, 3 μM", "value": 4, "unit": "h"},
      {"measurement": "time to complete GLP degradation", "setting": "[4]; 22Rv1 cells, 3 μM", "value": "around 24 h"},
      {"measurement": "GLP degradation, in words", "setting": "[4]; H1299 cells, 3 μM, 24 h, WB", "value": "degraded"},
      {"measurement": "GLP degradation, in words", "setting": "[4]; K562 cells, 3 μM, 24 h, WB", "value": "induced G9a and GLP degradation"},
      {"measurement": "DC50", "setting": "[4]; read-out: half-maximal degradation concentration (DC50) for GLP, 22Rv1 cells, 24 h, WB", "value": "0.26 ± 0.053", "unit": "µM"},
      {"measurement": "PRMT7 degradation", "setting": "[5]", "value": "cannot induce the degradation"},
      {"measurement": "inhibition of PRMT7", "setting": "[6]", "value": "moderately inhibited"}
    ]}
  ]
}
